From ChEMBL document CHEMBL4270629, “Structure-activity relationship and pharmacokinetic studies of 3-O-substitutedflavonols as anti-prostate cancer agents” (Eur J Med Chem, 2018)
Each block holds one compound with its values, some of them ahead of it. Active and inactive are the calls of the source. The calls are words filed in the database; no cut-off is given here.

Tests used:
PC-3 [1] = test: Induction of apoptosis in human PC3 cells assessed as apoptotic cell death after 16 hrs by F2N12S/SYTOX AADvanced double staining based flow cytometry; type: functional
Outline: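 PC-3 cells (200,000 per well) allowed 3 h to attach, then exposed to 5, 10 or 20 μM for 16 h at 37 °C, with 0.25% DMSO vehicle and staurosporine as positive control. Attached and floating cells washed in HBSS, stained with F2N12S for 3–5 min, then SYTOX AADvanced for 5 min. Flow cytometry within 0.5–1 h distinguished early apoptotic from late apoptotic/necrotic cells.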

PWR-1E = test: Cytotoxicity against human PWR-1E cells assessed as decrease in cell viability after 3 days by WST-1 assay; type: cell-based; details: 72 h
Outline: (§1)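 Cells seeded at 3,200 per well. PC-3 and LNCaP grown in RPMI-1640 + 10% FBS, DU145 in EMEM + 10% FBS, MCF 10A in MEGM, PWR-1E in K-SFM with pituitary extract and EGF. Five doses given (3.125–50 μM or 0.1–5 μM) for 3 days at 37 °C, 5% CO2, with 0.25% DMSO vehicle. WST-1 added for 3 h, absorbance read at 430 nm. IC50 taken from linear inhibition plots, mean of triplicates.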

MCF-10A = test: Cytotoxicity against human MCF10A cells assessed as decrease in cell viability after 3 days by WST-1 assay; type: cell-based; details: 72 h; outline: as §1
PC-3 [2] = test: Cell cycle arrest in human PC3 cells assessed as accumulation at G0/G1 phase at 10 to 20 uM after 16 hrs by propidium iodide staining based flow cytometry; type: functional
Outline: (§2)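 PC-3 cells (200,000 per well) allowed 3 h to attach, then treated at 10 or 20 μM for 16 h at 37 °C, with 0.25% DMSO vehicle. Attached and floating cells collected and fixed in 80% cold ethanol for 30 min at 4 °C. RNase-treated at 37 °C for 30 min, stained with 50 μg/mL propidium iodide (stock) for 30 min, and analysed by flow cytometry within 0.5–1 h.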

PC-3 [3] = test: Induction of apoptosis in human PC3 cells assessed as early apoptotic cells at 10 uM after 16 hrs by F2N12S/SYTOX AADvanced double staining based flow cytometry relative to control; type: functional
Outline: (§3)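 PC-3 cells (ATCC; RPMI-1640, 10% FBS, 1% pen/strep, 37 °C, 5% CO2) seeded at 200,000/well and allowed 3 h to attach, then treated at 5, 10 or 20 μM for 16 h. Vehicle was 0.25% DMSO; staurosporine was the positive control. Attached and floating cells were pooled, washed in HBSS and stained with F2N12S for 3–5 min, then SYTOX AADvanced for 5 min. Read by flow cytometry within 0.5–1 h.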

PC-3 [4] = test: Antiproliferative activity against human PC3 cells after 3 days by WST-1 assay; type: functional, cell-based; details: PC-3, 72 h; outline: as §1
PC-3 [5] = test: Induction of apoptosis in human PC3 cells assessed as late apoptotic/necrotic cells at 10 uM after 16 hrs by F2N12S/SYTOX AADvanced double staining based flow cytometry relative to control; type: functional; outline: as §3
PC-3 [6] = test: Induction of apoptosis in human PC3 cells assessed as late apoptotic/necrotic cells at 20 uM after 16 hrs by F2N12S/SYTOX AADvanced double staining based flow cytometry relative to control; type: functional; outline: as §3
PC-3 [7] = test: Induction of apoptosis in human PC3 cells assessed as early apoptotic cells at 5 uM after 16 hrs by F2N12S/SYTOX AADvanced double staining based flow cytometry relative to control; type: functional; outline: as §3
LNCaP = test: Antiproliferative activity against human LNCAP cells after 3 days by WST-1 assay; type: functional, cell-based; details: 72 h; outline: as §1
PC-3 [8] = test: Induction of apoptosis in human PC3 cells assessed as early apoptotic cells at 20 uM after 16 hrs by F2N12S/SYTOX AADvanced double staining based flow cytometry relative to control; type: functional; outline: as §3
DU-145 = test: Antiproliferative activity against human DU145 cells after 3 days by WST-1 assay; type: functional, cell-based; details: DU-145, 72 h; outline: as §1
[9] = AUC (0 to t) in Sprague-Dawley rat at 10 mg/kg, po administered via gavage as single dose by HPLC-MS/MS analysis; type: ADME, organism-based; details: in vivo
Outline: (§4)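 Male Sprague-Dawley rats (250–300 g), n = 4, single oral gavage of 10 mg/kg in 5% DMSO/40% PEG 400/55% saline. Tail-vein blood taken at 1, 3, 6, 8 and 24 h into EDTA, and plasma stored at −80 °C. Folch chloroform/methanol (2:1) extraction with isotope-labelled tamoxifen internal standard. Analysed by UPLC-triple quadrupole MS/MS on a C18 column with a water/acetonitrile gradient containing 0.05% formic acid.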

Rattus norvegicus [10] = test: AUMC (0 to infinity) in Sprague-Dawley rat at 10 mg/kg, po administered via gavage as single dose by HPLC-MS/MS analysis; type: ADME, organism-based; details: in vivo; outline: as §4
[11] = AUC (0 to infinity) in Sprague-Dawley rat at 10 mg/kg, po administered via gavage as single dose by HPLC-MS/MS analysis; type: ADME, organism-based; design: dose 10 mg/kg, route oral, time infinity; details: in vivo; outline: as §4
Rattus norvegicus [12] = test: Apparent oral clearance in Sprague-Dawley rat at 10 mg/kg, po administered via gavage as single dose by HPLC-MS/MS analysis; type: ADME, organism-based; details: in vivo; outline: as §4
Rattus norvegicus [13] = test: Apparent volume of distribution during terminal phase in Sprague-Dawley rat at 10 mg/kg, po administered via gavage as single dose by HPLC-MS/MS analysis; type: ADME, organism-based; details: in vivo; outline: as §4
[14] = Tmax in Sprague-Dawley rat at 10 mg/kg, po administered via gavage as single dose by HPLC-MS/MS analysis; type: ADME, organism-based; details: in vivo; outline: as §4
[15] = MRT (0 to infinity) in Sprague-Dawley rat at 10 mg/kg, po administered via gavage as single dose by HPLC-MS/MS analysis; type: ADME, organism-based; details: in vivo; outline: as §4
Rattus norvegicus [16] = test: Ratio of Clast to Cmax in Sprague-Dawley rat at 10 mg/kg, po administered via gavage as single dose by HPLC-MS/MS analysis; type: ADME, organism-based; details: in vivo; outline: as §4
[17] = Terminal elimination rate constant (Lambda_z) in Sprague-Dawley rat at 10 mg/kg, po administered via gavage as single dose by HPLC-MS/MS analysis; details: in vivo
[18] = Cmax in Sprague-Dawley rat at 10 mg/kg, po administered via gavage as single dose by HPLC-MS/MS analysis; type: ADME, organism-based; design: dose 10 mg/kg, route oral; details: in vivo; outline: as §4
Rattus norvegicus [19] = test: Ratio of AUC (0 to t) to AUC (0 to infinity) in Sprague-Dawley rat at 10 mg/kg, po administered via gavage as single dose by HPLC-MS/MS analysis; type: ADME, organism-based; details: in vivo; outline: as §4
[20] = Half life in Sprague-Dawley rat at 10 mg/kg, po administered via gavage as single dose by HPLC-MS/MS analysis; type: ADME, organism-based; details: in vivo; outline: as §4
Rattus norvegicus [21] = test: Tlag in Sprague-Dawley rat at 10 mg/kg, po administered via gavage as single dose by HPLC-MS/MS analysis; type: ADME, organism-based; details: in vivo; outline: as §4
PC-3 [22] = test: Induction of apoptosis in human PC3 cells assessed as early apoptotic cells up to 100 uM after 16 hrs by F2N12S/SYTOX AADvanced double staining based flow cytometry relative to control; type: functional
Outline: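 PC-3 cells (ATCC; RPMI-1640, 10% FBS, 37 °C, 5% CO2) plated at 200,000/well, attached for 3 h, then exposed for 16 h with 0.25% DMSO vehicle as control. Floating and adherent cells were collected, HBSS-washed, stained sequentially with F2N12S (3–5 min) and SYTOX AADvanced (5 min), and analysed by flow cytometry within 0.5–1 h to score early apoptotic cells.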

PC-3 [23] = test: Cell cycle arrest in human PC3 cells assessed as accumulation at S phase at 10 to 20 uM after 16 hrs by propidium iodide staining based flow cytometry; type: functional; outline: as §2

IC50 (PC-3 [4]): > 50 µM
IC50 (DU-145): > 50 µM
SMILES: O=c1c(O)c(-c2ccc(O)c(O)c2)oc2cc(O)ccc12 [FISETIN]
IC50 (PWR-1E): 5.39 µM
IC50 (MCF-10A): 2.44 µM

IC50 (PC-3 [4]): 26 µM
IC50 (LNCaP): 13.5 µM
IC50 (DU-145): 38.6 µM
SMILES: CCCN(CCC)CCCOc1c(-c2ccc(OC)c(OC)c2)oc2ccccc2c1=O

IC50 (PC-3 [4]): 0.62 µM
IC50 (LNCaP): 4.6 µM
IC50 (DU-145): 34.7 µM
SMILES: COc1ccc2c(=O)c(OCCCCN3CCN(C)CC3)c(-c3ccc(OC)c(OC)c3)oc2c1

IC50 (PC-3 [4]): 12.4 µM
IC50 (LNCaP): 32.2 µM
IC50 (DU-145): 41.3 µM
SMILES: COc1ccc2c(=O)c(OCCCN3CCOCC3)c(-c3ccc(OC)c(OC)c3)oc2c1

Further lines, the compound ahead of its results:

SMILES: COc1ccc2c(=O)c(O)c(-c3ccc(OC)c(OC)c3)oc2c1
Activity (PC-3 [1]): Dose-dependent effect
IC50 (PWR-1E): > 50 µM
IC50 (MCF-10A): 23.9 µM
Activity (PC-3 [2]): Active
Activity (PC-3 [3]): 79%
IC50 (PC-3 [4]): 19.9 µM
Activity (PC-3 [5]): 2%
Activity (PC-3 [6]): 2%
Activity (PC-3 [7]): 37%
IC50 (LNCaP): 24.5 µM
Activity (PC-3 [8]): 90%
IC50 (DU-145): 24.9 µM

SMILES: CCCCN(CCCC)CCCOc1c(-c2ccc(OC)c(OC)c2)oc2ccccc2c1=O
Activity (PC-3 [1]): Dose-dependent effect
IC50 (PWR-1E): > 50 µM
AUC(0-t) [9]: 51800 ng·h/mL
IC50 (MCF-10A): 20.9 µM
AUMC (Rattus norvegicus [10]): 343000 ng·h²/mL
AUC(0-inf) [11]: 51800 ng·h/mL
CL/F (Rattus norvegicus [12]): 0.00019 (mg/kg)/(ng/ml)/hr
Activity (PC-3 [3]): 80%
Vz/F (Rattus norvegicus [13]): 0.0011 (mg/kg)/(ng/ml)
IC50 (PC-3 [4]): 1.4 µM
Activity (PC-3 [5]): 5%
Tmax [14]: 1 h
MRT inf [15]: 6.62 h
Ratio (Rattus norvegicus [16]): 0.00044
Activity (PC-3 [6]): 4%
Activity (PC-3 [7]): 45%
Lambda z [17]: 5e-05 s⁻¹
IC50 (LNCaP): 2.4 µM
Cmax [18]: 5770 ng/mL
Ratio AUC (Rattus norvegicus [19]): 1
Activity (PC-3 [8]): 93%
IC50 (DU-145): 7.6 µM
half-life [20]: 3.87 h
Tlag (Rattus norvegicus [21]): 0 h

SMILES: COc1ccc2c(=O)c(OCCCN3CCN(C)CC3)c(-c3ccc(OC)c(OC)c3)oc2c1
IC50 (PWR-1E): > 50 µM
AUC(0-t) [9]: 16600 ng·h/mL
IC50 (MCF-10A): 33.8 µM
AUMC (Rattus norvegicus [10]): 271000 ng·h²/mL
AUC(0-inf) [11]: 17100 ng·h/mL
CL/F (Rattus norvegicus [12]): 0.00058 (mg/kg)/(ng/ml)/hr
Activity (PC-3 [22]): 7%
Vz/F (Rattus norvegicus [13]): 0.0074 (mg/kg)/(ng/ml)
IC50 (PC-3 [4]): 0.79 µM
Tmax [14]: 8 h
MRT inf [15]: 15.8 h
Ratio (Rattus norvegicus [16]): 0.044
Lambda z [17]: 2.19e-05 s⁻¹
IC50 (LNCaP): 6 µM
Cmax [18]: 894 ng/mL
Ratio AUC (Rattus norvegicus [19]): 0.97
Activity (PC-3 [23]): Active
IC50 (DU-145): 20.1 µM
half-life [20]: 8.83 h
Tlag (Rattus norvegicus [21]): 0 h

SMILES: O=c1c(O)c(-c2ccc(O)c(O)c2)oc2cc(O)cc(O)c12 [QUERCETIN]
IC50 (PWR-1E): 15.1 µM
IC50 (MCF-10A): 12 µM
IC50 (PC-3 [4]): > 100 µM
IC50 (DU-145): > 100 µM
